Source: ChEMBL document CHEMBL1629690, “Development of hexadecyloxypropyl tenofovir (CMX157) for treatment of infection caused by wild-type and nucleoside/nucleotide-resistant HIV” (Antimicrob Agents Chemother, 2010)

What was measured:
[1] = test system: Human immunodeficiency virus 1; experiment: Antiviral activity against HIV1 isolate 215 harboring reverse transcriptase D67N/K70E mutant gene by phenosense assay; type: functional, organism-based; conditions: Human immunodeficiency virus 1, isolate 215
Method in brief: (§1)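 PhenoSense HIV recombinant virus assay: patient-derived HIV-1 with major NRTI resistance mutations tested against increasing drug concentrations to give inhibition curves. EC50 is the concentration giving 50% inhibition. Fold change is the test recombinant EC50 divided by the EC50 of a drug-sensitive wild-type reference virus. Panel of 30 NRTI-resistant isolates plus two wild-type viruses.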

[2] = test system: Human immunodeficiency virus 1; experiment: Antiviral activity against HIV1 isolate 071 harboring reverse transcriptase 65R/S68N/184V mutant gene by phenosense assay relative to wild type; type: functional
Method in brief: (§2)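 Recombinant-virus PhenoSense HIV assay run on a panel of 30 NRTI-resistant HIV-1 mutants and two wild-type viruses. Each virus is tested across increasing drug concentrations to give an inhibition curve and EC50. Fold change is the test recombinant EC50 divided by the EC50 of the drug-sensitive wild-type reference virus.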

[3] = test system: Human immunodeficiency virus 1; experiment: Antiviral activity against HIV1 isolate 067 harboring reverse transcriptase A62V/D67G/T69SVG/V75I/T215I mutant gene by phenosense assay; type: functional, organism-based; conditions: Human immunodeficiency virus 1, isolate 067; method in brief: as §2
[4] = test system: Human immunodeficiency virus 1; experiment: Antiviral activity against HIV1 isolate 188 harboring reverse transcriptase T215Y/M184V mutant gene by phenosense assay relative to wild type; type: functional; method in brief: as §2
[5] = test system: Human immunodeficiency virus 1; experiment: Antiviral activity against HIV1 isolate 211 harboring reverse transcriptase D67N/K70R/T215F/K219E/M184V mutant gene by phenosense assay relative to wild type; type: functional; method in brief: as §1
[6] = test system: Human immunodeficiency virus 1; experiment: Antiviral activity against HIV1 isolate 058 harboring reverse transcriptase M41L/D67N/K70R/L210W/T215F/K219Q mutant gene by phenosense assay relative to wild type; type: functional; method in brief: as §2
[7] = test system: Human immunodeficiency virus 1; experiment: Antiviral activity against HIV1 isolate 066 harboring reverse transcriptase 184V mutant gene by phenosense assay relative to wild type; type: functional; method in brief: as §2
[8] = test system: Human immunodeficiency virus 1; experiment: Antiviral activity against HIV1 52534-2 harboring reverse transcriptase 41L//74V/210W/215Y/184V/69SSS mutant gene infected in human PBMC by ELISA; type: functional, organism-based; conditions: Human immunodeficiency virus 1, 52534-2
Method in brief: (§3)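 Fresh PBMCs pooled from at least two HIV- and HBV-seronegative donors, stimulated with PHA 4 μg/ml for 48–72 h and kept in rhIL-2 20 U/ml. Seeded at 5 × 10^4 cells/well and infected with RT-mutant HIV-1 clones at MOI ~0.1. Nine compound concentrations, triplicate wells, 7-day incubation. EC50 reported as mean ± SD of one to three independent experiments.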

[9] = test system: Human immunodeficiency virus 1; experiment: Antiviral activity against HIV1 isolate 067 harboring reverse transcriptase A62V/D67G/T69SVG/V75I/T215I mutant gene by phenosense assay relative to wild type; type: functional; method in brief: as §2
[10] = test system: Human immunodeficiency virus 1; experiment: Antiviral activity against HIV1 isolate 160 harboring reverse transcriptase S68G/V75(I/T)/F77L/Y115F/F116Y /Q151M mutant gene by phenosense assay; type: functional, organism-based; conditions: Human immunodeficiency virus 1, isolate 160; method in brief: as §2
[11] = test system: Human immunodeficiency virus 1; experiment: Antiviral activity against HIV1 isolate 070 harboring reverse transcriptase 65R/S68G mutant gene by phenosense assay; type: functional, organism-based; conditions: Human immunodeficiency virus 1, isolate 070; method in brief: as §2
[12] = test system: Human immunodeficiency virus 1; experiment: Antiviral activity against HIV1 isolate 220 harboring reverse transcriptase K70E/M184V mutant gene by phenosense assay relative to wild type; type: functional; method in brief: as §1
[13] = test system: Human immunodeficiency virus 1; experiment: Antiviral activity against HIV1 isolate 157 harboring reverse transcriptase L74V/M184V mutant gene by phenosense assay; type: functional, organism-based; conditions: Human immunodeficiency virus 1, isolate 157; method in brief: as §2
[14] = test system: Human immunodeficiency virus 1; experiment: Antiviral activity against HIV1 isolate 201 harboring reverse transcriptase M41L/L210W/T215Y mutant gene by phenosense assay relative to wild type; type: functional; method in brief: as §1
[15] = test system: Human immunodeficiency virus 1; experiment: Antiviral activity against HIV1 isolate 066 harboring reverse transcriptase 184V mutant gene by phenosense assay; type: functional, organism-based; conditions: Human immunodeficiency virus 1, isolate 066; method in brief: as §2
[16] = test system: Human immunodeficiency virus 1; experiment: Antiviral activity against HIV1 isolate 212 harboring reverse transcriptase L210W/T215Y mutant gene by phenosense assay relative to wild type; type: functional; method in brief: as §1
[17] = test system: Human immunodeficiency virus 1; experiment: Antiviral activity against HIV1 isolate 071 harboring reverse transcriptase 65R/S68N/184V mutant gene by phenosense assay; type: functional, organism-based; conditions: Human immunodeficiency virus 1, isolate 071; method in brief: as §2
[18] = test system: Human immunodeficiency virus 1; experiment: Antiviral activity against HIV1 isolate 061 harboring reverse transcriptase M41L/D67N/K70R/M184V/L210W/T215Y/K219E mutant gene by phenosense assay; type: functional, organism-based; conditions: Human immunodeficiency virus 1, isolate 061; method in brief: as §2
[19] = test system: Human immunodeficiency virus 1; experiment: Antiviral activity against HIV1 isolate 060 harboring reverse transcriptase M41L/D67N/K70R/L210W/T215Y/K219E mutant gene by phenosense assay relative to wild type; type: functional; method in brief: as §2
[20] = test system: Human immunodeficiency virus 1; experiment: Antiviral activity against HIV1 isolate 162 harboring reverse transcriptase A62V/V75I/F77L/Y115F/F116Y/Q151M/M184V mutant gene by phenosense assay; type: functional, organism-based; conditions: Human immunodeficiency virus 1, isolate 162; method in brief: as §2
[21] = test system: Human immunodeficiency virus 1; experiment: Antiviral activity against HIV1 isolate 215 harboring reverse transcriptase D67N/K70E mutant gene by phenosense assay relative to wild type; type: functional; method in brief: as §1
[22] = test system: Human immunodeficiency virus 1; experiment: Antiviral activity against HIV1 isolate 185 harboring reverse transcriptase T215Y mutant gene by phenosense assay relative to wild type; type: functional; method in brief: as §2
[23] = test system: Human immunodeficiency virus 1; experiment: Antiviral activity against HIV1 NL 4-3 expressing wild type reverse transcriptase infected in human PBMC by ELISA; type: functional, organism-based; conditions: Human immunodeficiency virus 1, NL 4-3
Method in brief: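 Fresh donor PBMCs, HIV- and HBV-seronegative, were stimulated with 4 μg/ml PHA for 48 to 72 h and kept on 20 U/ml rhIL-2. Cells pooled from at least two donors were seeded at 5 × 10^4 per well and infected at MOI ~0.1. Nine compound concentrations were run in triplicate wells for 7 days.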

[24] = test system: Human immunodeficiency virus 1; experiment: Antiviral activity against HIV1 isolate 180 harboring reverse transcriptase K65R mutant gene obtained as site-directed mutant of NL4-3 by phenosense assay relative to wild type; type: functional; method in brief: as §2
[25] = test system: Human immunodeficiency virus 1; experiment: Antiviral activity against HIV1 7324-1 harboring reverse transcriptase 41L/67N/69N/70R/215F/219E mutant gene infected in human PBMC by ELISA; type: functional, organism-based; conditions: Human immunodeficiency virus 1, 7324-1; method in brief: as §3
[26] = test system: Human immunodeficiency virus 1; experiment: Antiviral activity against HIV1 isolate 204 harboring reverse transcriptase M41L/L210W/T215Y/M184V mutant gene by phenosense assay relative to wild type; type: functional; method in brief: as §1
[27] = test system: Human immunodeficiency virus 1; experiment: Antiviral activity against HIV1 isolate 057 expressing wild type reverse transcriptase gene by phenosense assay; type: functional, organism-based; conditions: Human immunodeficiency virus 1, isolate 057
Method in brief: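 In the PhenoSense recombinant virus assay, virus was tested against increasing drug concentrations. EC50 came from the inhibition curve and was compared with a drug-sensitive reference virus.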

[28] = test system: Human immunodeficiency virus 1; experiment: Antiviral activity against HIV1 isolate 185 harboring reverse transcriptase T215Y mutant gene by phenosense assay; type: functional, organism-based; conditions: Human immunodeficiency virus 1, isolate 185; method in brief: as §2
[29] = test system: Human immunodeficiency virus 1; experiment: Antiviral activity against HIV1 isolate 153 harboring reverse transcriptase L74V mutant gene by phenosense assay; type: functional, organism-based; conditions: Human immunodeficiency virus 1, isolate 153; method in brief: as §2
[30] = test system: Human immunodeficiency virus 1; experiment: Antiviral activity against HIV1 isolate 192 harboring reverse transcriptase M41L/T215Y mutant gene by phenosense assay relative to wild type; type: functional; method in brief: as §2
[31] = test system: Human immunodeficiency virus 1; experiment: Antiviral activity against HIV1 isolate 200 harboring reverse transcriptase M41L/L210W/T215Y mutant gene by phenosense assay relative to wild type; type: functional; method in brief: as §2

SMILES: C[C@H](Cn1cnc2c(N)ncnc21)OCP(=O)(O)O [TENOFOVIR ANHYDROUS]
- EC50 [1]: 0.74 µM
- fold change (FC) [2]: 1.2
- EC50 [3]: 17 µM
- fold change (FC) [4]: 0.81
- fold change (FC) [5]: 0.91
- fold change (FC) [6]: 3.5
- fold change (FC) [7]: 0.69
- EC50 [8]: > 6.5 µM
- fold change (FC) [9]: 22
- EC50 [10]: 1.7 µM
- EC50 [11]: 1.3 µM
- fold change (FC) [12]: 0.61
- EC50 [13]: 0.23 µM
- fold change (FC) [14]: 3
- EC50 [15]: 0.53 µM
- fold change (FC) [16]: 1.3
- EC50 [17]: 0.94 µM
- EC50 [18]: 2 µM
- fold change (FC) [19]: 4
- EC50 [20]: 1.1 µM
- fold change (FC) [21]: 0.96
- fold change (FC) [22]: 2.4
- EC50 [23]: 0.3 µM
- fold change (FC) [24]: 2
- EC50 [25]: 6.5 µM
- fold change (FC) [26]: 1
- EC50 [27]: 0.65 µM
- EC50 [28]: 1.8 µM
- EC50 [29]: 0.48 µM
- fold change (FC) [30]: 1.8
- fold change (FC) [31]: 2.8

SMILES: CCCCCCCCCCCCCCCCOCCCOP(=O)(O)CO[C@H](C)Cn1cnc2c(N)ncnc21 [TENOFOVIR EXALIDEX]
- EC50 [1]: 0.0021 µM
- fold change (FC) [2]: 1.5
- EC50 [3]: 0.057 µM
- fold change (FC) [4]: 0.9
- fold change (FC) [5]: 1
- fold change (FC) [6]: 4.6
- fold change (FC) [7]: 0.73
- EC50 [8]: 0.009 µM
- fold change (FC) [9]: 31
- EC50 [10]: 0.0037 µM
- EC50 [11]: 0.0036 µM
- fold change (FC) [12]: 0.71
- EC50 [13]: 0.00066 µM
- fold change (FC) [14]: 3.5
- EC50 [15]: 0.0014 µM
- fold change (FC) [16]: 1.5
- EC50 [17]: 0.0027 µM
- EC50 [18]: 0.0061 µM
- fold change (FC) [19]: 3.3
- EC50 [20]: 0.0031 µM
- fold change (FC) [21]: 1.2
- fold change (FC) [22]: 2.7
- EC50 [23]: 0.0015 µM
- fold change (FC) [24]: 2.6
- EC50 [25]: 0.0038 µM
- fold change (FC) [26]: 1.4
- EC50 [27]: 0.0016 µM
- EC50 [28]: 0.005 µM
- EC50 [29]: 0.0012 µM
- fold change (FC) [30]: 2.1
- fold change (FC) [31]: 3.2
